{"source": "ChEMBL document CHEMBL3872226", "about": "“Evaluation of selected 3D virtual screening tools for the prospective identification of peroxisome proliferator-activated receptor (PPAR) γ partial agonists” (Eur J Med Chem, 2016)", "key": {"[1]": {"target": "T1, Peroxisome proliferator-activated receptor gamma (Homo sapiens, UniProt P37231)", "T1 sequence (P37231 whole entry)": "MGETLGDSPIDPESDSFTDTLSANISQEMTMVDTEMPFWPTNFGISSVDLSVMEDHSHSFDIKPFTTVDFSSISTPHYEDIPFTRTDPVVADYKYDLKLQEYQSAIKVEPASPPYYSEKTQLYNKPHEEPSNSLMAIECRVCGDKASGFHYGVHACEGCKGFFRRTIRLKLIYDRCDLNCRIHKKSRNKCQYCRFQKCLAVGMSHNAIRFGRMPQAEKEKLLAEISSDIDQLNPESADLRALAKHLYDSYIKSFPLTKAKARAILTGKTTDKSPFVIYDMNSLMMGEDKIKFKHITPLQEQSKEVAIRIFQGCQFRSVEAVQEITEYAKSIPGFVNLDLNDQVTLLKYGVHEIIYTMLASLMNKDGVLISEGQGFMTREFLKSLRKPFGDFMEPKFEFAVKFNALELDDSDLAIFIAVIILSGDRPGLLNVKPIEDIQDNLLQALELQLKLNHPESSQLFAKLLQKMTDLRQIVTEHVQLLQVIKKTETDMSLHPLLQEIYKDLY", "assay": "Displacement of Fluoromone from GST-tagged recombinant human PPARgamma ligand binding domain by LanthaScreen TR-FRET assay"}, "[2]": {"target": "T1, Peroxisome proliferator-activated receptor gamma", "assay": "Transactivation of GAL4-fused human PPARgamma ligand binding domain expressed in African green monkey COS7 cells after 42 hrs by dual luciferase reporter gene assay", "type": "cell-based, COS-7"}, "[3]": {"target": "T2, Peroxisome proliferator-activated receptor gamma (Homo sapiens) (UniProt P37231)", "T2 sequence (whole entry)": "T1 sequence (P37231 whole entry)", "assay": "Displacement of Fluoromone from GST-tagged recombinant human PPARgamma ligand binding domain at 10 uM by LanthaScreen TR-FRET assay relative to pioglitazone", "procedure,_shortened": "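Recombinant GST-tagged PPARγ LBD incubated with terbium-labelled anti-GST antibody and fluorescein-labelled pan-PPAR agonist Fluoromone (5 nM), triplicates; DMSO negative control, pioglitazone and telmisartan positive controls. TR-FRET read as 520/495 nm emission ratio; compound autofluorescence subtracted as blank. Displacement expressed relative to pioglitazone.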"}, "[4]": {"target": "T2, Peroxisome proliferator-activated receptor gamma (Homo sapiens)", "assay": "Transactivation of GAL4-fused human PPARgamma ligand binding domain expressed in African green monkey COS7 cells at 10 uM after 42 hrs by dual luciferase reporter gene assay relative to pioglitazone", "type": "cell-based", "conditions": "COS-7", "procedure,_shortened": "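COS-7 cells seeded at 10^4 cells/well in DMEM with 10% FCS, grown 24 h at 37 °C, 5% CO2. Transiently transfected in serum- and antibiotic-free medium with pGal5-TK-Luc (30 ng), pGal4-PPARγ-LBD (3 ng) and pRenilla-CMV (1 ng). Compounds or DMSO vehicle added after 4 h, triplicates; dual-luciferase read after 42 h. Activation relative to pioglitazone.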"}}}
{"compound": "O=C(CN1c2ccccc2Sc2ccccc21)NNC(=S)NCc1ccccc1", "values": [{"measurement": "EC50", "setting": "[1]", "value": 2800, "unit": "nM"}, {"measurement": "EC50", "setting": "[2]", "value": 21700, "unit": "nM"}, {"measurement": "inhibition", "setting": "[3]", "value": 86, "unit": "%"}, {"measurement": "Activity", "setting": "[4]", "value": 41.9, "unit": "%"}]}
{"compound": "N#CC(/N=C/c1cc(Cl)cc(Cl)c1O)=C(C#N)/N=C/c1cc(Cl)cc(Cl)c1O", "values": [{"measurement": "inhibition", "setting": "[3]", "value": 46, "unit": "%"}]}
{"compound": "O=C(O)c1cn(C2CCCCC2)c2ccccc2c1=O", "values": [{"measurement": "Activity", "setting": "[4]", "value": 12, "unit": "%"}]}
{"compound": "Cc1[nH]c2ccccc2c1SCc1nnc(SCc2ccccc2)n1C", "values": [{"measurement": "Activity", "setting": "[4]", "value": 9.8, "unit": "%"}]}
{"compound": "COc1ccc(CCNc2ccc(C(F)(F)F)cc2/N=C/c2cc(Cl)cc(Cl)c2O)cc1OC", "values": [{"measurement": "Activity", "setting": "[4]", "value": 9.9, "unit": "%"}]}
{"compound": "COc1cc2c(cc1OC)C(/C=C1\\SC(C(=O)c3cccs3)=NN1c1ccc(C)cc1)=NCC2", "values": [{"measurement": "inhibition", "setting": "[3]", "value": 42, "unit": "%"}]}
{"compound": "Cc1nc(CSc2nnc(-c3ccc(C(F)(F)F)cc3)n2Cc2ccco2)cs1", "values": [{"measurement": "Activity", "setting": "[4]", "value": 2.8, "unit": "%"}]}
{"compound": "Cn1ccnc1SCc1nccn1Cc1ccc(Cl)cc1", "values": [{"measurement": "Activity", "setting": "[4]", "value": 8.1, "unit": "%"}]}
{"compound": "O=S(=O)(Nc1cc(Cc2cc(NS(=O)(=O)c3ccccc3)cc(C(F)(F)F)c2)cc(C(F)(F)F)c1)c1ccccc1", "values": [{"measurement": "EC50", "setting": "[1]", "value": 600, "unit": "nM"}, {"measurement": "EC50", "setting": "[2]", "value": 3400, "unit": "nM"}, {"measurement": "inhibition", "setting": "[3]", "value": 99, "unit": "%"}, {"measurement": "Activity", "setting": "[4]", "value": 23.7, "unit": "%"}]}
{"compound": "Cc1c(NS(=O)(=O)c2ccc(S(=O)(=O)c3ccccc3)s2)c(=O)n(-c2ccccc2)n1C", "values": [{"measurement": "Activity", "setting": "[4]", "value": 7.8, "unit": "%"}]}
{"compound": "O=S(=O)(c1ccc(Cl)cc1)c1cnn(S(=O)(=O)c2ccc(Cl)cc2Cl)c1-c1ccc(Cl)cc1", "values": [{"measurement": "EC50", "setting": "[1]", "value": 2100, "unit": "nM"}, {"measurement": "inhibition", "setting": "[3]", "value": 80, "unit": "%"}]}
{"compound": "O=c1n(Cc2ccc(Cl)cc2Cl)c2ccccc2n1Cc1ccc(Cl)cc1Cl", "values": [{"measurement": "Activity", "setting": "[4]", "value": 9.1, "unit": "%"}]}
{"compound": "O=C(CSCc1ccc(Cl)c(Cl)c1)c1ccc(OCc2ccc([N+](=O)[O-])cc2)cc1", "values": [{"measurement": "Activity", "setting": "[4]", "value": 11.1, "unit": "%"}]}
{"compound": "O=C(CSc1nnc(SCC(=O)NCCSCc2ccco2)s1)NCCSCc1ccco1", "values": [{"measurement": "Activity", "setting": "[4]", "value": 12.3, "unit": "%"}]}
{"compound": "O=S(=O)(Nc1ccc(Oc2ccc(OC(F)(F)F)cc2)cc1)c1cc(Cl)c(Cl)cc1Cl", "values": [{"measurement": "inhibition", "setting": "[3]", "value": 45, "unit": "%"}]}
{"compound": "COc1nc(-c2ccc(OCc3ccccc3)cc2OCc2ccc(F)cc2)cc(-c2ccc(C)cc2)c1C#N", "values": [{"measurement": "Activity", "setting": "[4]", "value": 9.5, "unit": "%"}]}
{"compound": "Cc1noc(C)c1-c1noc(CSCc2ccc(Cl)cc2)n1", "values": [{"measurement": "Activity", "setting": "[4]", "value": 8.4, "unit": "%"}]}
{"compound": "COc1ccc(-c2cn3cccc(OCc4ccc(Cl)c(Cl)c4)c3n2)cc1", "values": [{"measurement": "EC50", "setting": "[1]", "value": 3100, "unit": "nM"}, {"measurement": "inhibition", "setting": "[3]", "value": 60, "unit": "%"}]}
{"compound": "Cc1noc(C)c1-c1nc(CS(=O)(=O)Cc2ccc(Cl)cc2)no1", "values": [{"measurement": "Activity", "setting": "[4]", "value": 12.8, "unit": "%"}]}
{"compound": "Oc1c(O)c(CN2CCCCC2)c2ccccc2c1CN1CCCCC1", "values": [{"measurement": "Activity", "setting": "[4]", "value": 2.7, "unit": "%"}]}
{"compound": "Cc1ccc(S(=O)(=O)n2nc(C)c(Sc3nccn3C)c2C)cc1", "values": [{"measurement": "Activity", "setting": "[4]", "value": 10.1, "unit": "%"}]}
{"compound": "N#Cc1c(SCc2ccccc2)nc2c(c1/C=C\\c1ccccc1)CCC2", "values": [{"measurement": "Activity", "setting": "[4]", "value": 14.4, "unit": "%"}]}
{"compound": "Cc1ccc(Sc2c(C(=O)O)cnc3c2c(C)nn3C)cc1", "values": [{"measurement": "Activity", "setting": "[4]", "value": 7, "unit": "%"}]}
{"compound": "O=S(=O)(CS(=O)(=O)Oc1cc(Cl)cc(Cl)c1)Oc1cc(Cl)cc(Cl)c1", "values": [{"measurement": "inhibition", "setting": "[3]", "value": 48, "unit": "%"}]}
{"compound": "Cc1nn(C)c(Cl)c1S(=O)(=O)Nc1ccc(Oc2ccc(F)cc2)cc1", "values": [{"measurement": "Activity", "setting": "[4]", "value": 3, "unit": "%"}]}
{"compound": "Cc1ccc(S(=O)(=O)Nc2ccc(Oc3cccnc3)nc2)cc1", "values": [{"measurement": "Activity", "setting": "[4]", "value": 6, "unit": "%"}]}
{"compound": "Cc1cc(Oc2nc(NCCSC(C)(C)C)nc(Oc3cc(C)c(Cl)c(C)c3)n2)cc(C)c1Cl", "values": [{"measurement": "Activity", "setting": "[4]", "value": 9, "unit": "%"}]}
{"compound": "CCCc1nc2c(C)cc(-c3nc4ccccc4n3C)cc2n1Cc1ccc(-c2ccccc2C(=O)O)cc1", "note": "[TELMISARTAN]", "values": [{"measurement": "EC50", "setting": "[1]", "value": 700, "unit": "nM"}, {"measurement": "inhibition", "setting": "[3]", "value": 91, "unit": "%"}]}
{"compound": "CSc1nc(Sc2nnc(-c3cc(C(F)(F)F)cc(C(F)(F)F)c3)[nH]2)cc(Sc2nnc(-c3cc(C(F)(F)F)cc(C(F)(F)F)c3)[nH]2)n1", "values": [{"measurement": "EC50", "setting": "[1]", "value": 5400, "unit": "nM"}, {"measurement": "inhibition", "setting": "[3]", "value": 76, "unit": "%"}]}
{"compound": "CC(C)(CC(=O)O)CC(=O)N1CCCN(c2nccc(C(F)(F)F)n2)CC1", "values": [{"measurement": "Activity", "setting": "[4]", "value": 9.8, "unit": "%"}]}
